Published values pooled from the literature.
Protocols differ between the studies behind these lines.
TAOK2: Serine/threonine-protein kinase TAO2 (TAOK2, Homo sapiens, UniProt Q9UL54)
PIK3C2A: Phosphatidylinositol 4-phosphate 3-kinase C2 domain-containing subunit alpha (PIK3C2A, Homo sapiens, UniProt O00443)

C#Cc1n[nH]c2c(-c3cn([C@@H](C)c4ccccc4)c(=O)[nH]c3=O)cc(F)cc12
inhibition (Mitogen-activated protein kinase 14 (MAPK14, Homo sapiens, UniProt Q16539); enzyme activity, inhibitor; 0.1 µM): 2.1%

Cc1nn(C)cc1-c1nc2c(N3CCN(Cc4ccc(Cl)cc4)CC3)c(Cl)cnc2[nH]1
remaining binding (Cyclin-dependent kinase 14 (CDK14, Homo sapiens, UniProt O94921); binding, competition with immobilised ligand; 1 µM): 100%

Nc1ncc(-c2nc(N3CCOCC3)nc(N3CCOCC3)n2)c(C(F)F)n1
remaining binding (Serine/threonine-protein kinase RIO2 (RIOK2, Homo sapiens, UniProt Q9BVS4); binding, competition with immobilised ligand; 10 µM): 51%

COc1ncccc1-c1cnn2ccc(N3CCN(C(=O)OC(C)C)CC3)nc12
remaining binding (TAOK2; binding, competition with immobilised ligand; 1 µM): 64%

CC[C@H](C)[C@@H](C(=O)O[C@@H](CC(C)C)C(=O)N[C@@H](CC(C)C)C(=O)N[C@@H](C)/C=C/C(=O)N1C(=O)C=C(OC)[C@@H]1C)N(C)C
kinact/KI (Falcipain-3 (FP3, Plasmodium falciparum 3D7, UniProt Q8IIL0); enzyme activity, inhibitor, fluorescence; pH 6): 7030 M⁻¹ s⁻¹

Cn1cc(-c2cc(F)cc(N3CCn4c(cc5c4CCCC5)C3=O)c2CO)cc(Nc2ccc(N3CCN(C4COC4)CC3)cn2)c1=O
inhibition (PIK3C2A; enzyme activity, inhibitor; 0.1 µM): -2%

COc1cc(Nc2ncc(F)c(Nc3ccc4c(n3)NC(=O)C(C)(C)O4)n2)cc(OC)c1OC
inhibition (TAOK2; binding; 10 µM): 88%

CCCCCc1cc(O)c2c(c1)OC(C)(CCC=C(C)C)C=C2 (centres unmarked)
remaining activity (Polyunsaturated fatty acid lipoxygenase ALOX12 (ALOX12, Homo sapiens, UniProt P18054); enzyme activity in cells, inhibitor; PMNL; 10 µM): 122%

CCN(CC)CCCC[C@H](NC(=O)[C@H](CC(C)C)NC(=O)[C@H](C)NC(=O)[C@H](Cc1ccccc1)NC(=O)c1ccc(C(C)(C)C)cc1)C(=O)N[C@@H](CO)C(=O)OC
ΔTm (Bromodomain-containing protein 1, bromodomain (BRD1, Homo sapiens, UniProt O95696); thermal stability, DSF; 25 µM): 0.49 °C

C#Cc1n[nH]c2c(-c3cn(C(C)c4ccccn4)c(=O)[nH]c3=O)cc(F)cc12 (centres unmarked)
inhibition (PIK3C2A; enzyme activity, inhibitor; 1 µM): 8.9%

Cn1cc(-c2cccc(N3CCc4c(sc5c4CC(C)(C)C5)C3=O)c2CO)cc(Nc2ccncn2)c1=O
inhibition (Serine/threonine-protein kinase PAK 3 (PAK3, Homo sapiens, UniProt O75914); enzyme activity, inhibitor; 1 µM): -3%
